ChEMBL document CHEMBL1121682, “Cerebrovasodilatation through selective inhibition of the enzyme carbonic anhydrase. 3. 5-(Arylthio)-, 5-(arylsulfinyl)-, and 5-(arylsulfonyl)thiophene-2-sulfonamides” (J Med Chem, 1981)
Activity calls are given as the source filed them. No cut-off for these calls is given here.

Experiments:
Mus musculus [1] = assay: Effective dose of perorally administered compound that gives protection against max electroshock in mice; inactive; type: functional, organism-based
Procedure, shortened: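 Male mice of 18–28 g, with weights within ±2 g of the assay mean, in groups of ten. Compound was ball-milled in 0.1% (v/v) Tween-80 in saline and given by gavage at 2.5, 6.25 and 16 mg/kg, 2 h before shock. Vehicle controls were included. Corneal electrodes delivered 200 ms at 20 mA (mean weight ≤20 g) or 25 mA, the current giving maximal tonic extensor convulsion in untreated mice.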

Mus musculus [2] = assay: Effective dose of perorally administered, that gives protection against max electroshock in mice; type: functional; conditions: po
Procedure, shortened: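 Male mice of 18–28 g, with weights within ±2 g of the assay mean, in groups of ten. Vehicle controls were included. Corneal electrodes delivered 200 ms at 20 mA (mean weight ≤20 g) or 25 mA, the current giving maximal tonic extensor convulsion in untreated mice.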

[3] = Anticonvulsant potency ratio expressed as ratio ED50 of UK-12130 to that of compound during separate electroshock experiments; type: functional
[4] = Concentration producing 50% inhibition of carbonic anhydrase taken from mouse erythrocytes
Procedure, shortened: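 Colorimetric assay, modified from Philpot and Philpot, run in an ice bath with about 2 enzyme units. Inhibitor was preincubated with enzyme for 5 min before substrate was added. Activity was expressed as EU = (T0 − T)/T from the uncatalyzed and catalyzed reaction times in seconds. The 50% inhibitory concentration was read graphically.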

[5] = Dissociation constant in 30% aqueous methanol; type: physicochemical
[6] = Dissociation constant in water; type: physicochemical

SMILES	ED50 (Mus musculus [2]) [mg/kg]	Ratio [3]	other results
CC(C)(C)c1ccc(Sc2ccc(S(N)(=O)=O)s2)cc1			ED50 (Mus musculus [1]): inactive
NS(=O)(=O)c1ccc(S(=O)(=O)c2cccc(F)c2)s1	2	3.5	
NS(=O)(=O)c1ccc(Sc2ccc3ccccc3c2)s1			ED50 (Mus musculus [1]): inactive
NS(=O)(=O)c1sc(Sc2ccccc2)cc1Cl			ED50 (Mus musculus [1]): inactive
NS(=O)(=O)c1cc(Cl)c([S+]([O-])c2ccccc2)s1 (centres undefined)	> 6	< 1.3	
COc1ccc(S(=O)(=O)c2ccc(S(N)(=O)=O)s2)cc1	6	1	
CC(C)C(=O)Nc1ccc(Sc2ccc(S(N)(=O)=O)s2)cc1			ED50 (Mus musculus [1]): inactive
NS(=O)(=O)c1cc(Cl)c(Sc2ccccc2)s1			ED50 (Mus musculus [1]): inactive
CC(=O)Nc1ccc(S(=O)(=O)c2sc(S(N)(=O)=O)cc2Cl)cc1	6	1.3	
NS(=O)(=O)c1cc(Br)c(Sc2ccccc2)s1			ED50 (Mus musculus [1]): inactive
CC(=O)Nc1ccc(Sc2sc(S(N)(=O)=O)cc2Cl)cc1			ED50 (Mus musculus [1]): inactive
COc1ccc(Sc2ccc(S(N)(=O)=O)s2)cc1	> 40	< 0.2	
CS(=O)(=O)c1ccc([S+]([O-])c2ccc(S(N)(=O)=O)s2)cc1 (centres undefined)	> 16	< 0.4	
CN(C)S(=O)(=O)c1ccc(Sc2ccc(S(N)(=O)=O)s2)cc1	> 6	< 1.3	
NS(=O)(=O)c1sc(S(=O)(=O)c2ccccc2)cc1Cl	33	0.2	
NS(=O)(=O)c1ccc([S+]([O-])c2ccc(F)cc2)s1 (centres undefined)	3	2	
CC(=O)Nc1ccc(Sc2cc(Cl)c(S(N)(=O)=O)s2)cc1	5	1.4	
CC(C)C(=O)Nc1ccc(S(=O)(=O)c2ccc(S(N)(=O)=O)s2)cc1	4	2	
Nc1ccc(S(=O)(=O)c2ccc(S(N)(=O)=O)s2)cc1	2	3.5	
NS(=O)(=O)c1ccc([S+]([O-])c2cccc(Cl)c2)s1 (centres undefined)	4	1.75	
Cc1cc(S(N)(=O)=O)sc1S(=O)(=O)c1ccccc1	3	2.7	

SMILES	ED50 (Mus musculus [2]) [mg/kg]	Ratio [3]	other results
NS(=O)(=O)c1ccc(S(=O)(=O)c2ccc3ccccc3c2)s1	8	0.75	
COc1ccc([S+]([O-])c2ccc(S(N)(=O)=O)s2)cc1 (centres undefined)	> 6	< 1.3	
NS(=O)(=O)c1ccc([S+]([O-])c2cccc(F)c2)s1 (centres undefined)	2.5	3.2	
NS(=O)(=O)c1cc(Cl)c(S(=O)(=O)c2ccccc2)s1	3	2.3	
CN(C)S(=O)(=O)c1ccc(S(=O)(=O)c2ccc(S(N)(=O)=O)s2)cc1			ED50 (Mus musculus [1]): inactive
CSc1ccc(Sc2ccc(S(N)(=O)=O)s2)cc1	4	1.75	
CC(C)(C)c1ccc(S(=O)(=O)c2ccc(S(N)(=O)=O)s2)cc1			ED50 (Mus musculus [1]): inactive
CC(=O)Nc1ccc([S+]([O-])c2ccc(S(N)(=O)=O)s2)cc1 (centres undefined)	4	1.5	
NS(=O)(=O)c1ccc(Sc2cccc(Cl)c2)s1	> 6	< 1.2	
NS(=O)(=O)c1ccc(S(=O)(=O)c2cccc(C(F)(F)F)c2)s1	5	1.6	
NS(=O)(=O)c1ccc(Sc2cccc(F)c2)s1	> 6	< 1.3	
NS(=O)(=O)c1ccc([S+]([O-])c2ccccc2)s1 (centres undefined)	2	3.5	
NS(=O)(=O)c1ccc(Sc2ccc(O)cc2)s1			ED50 (Mus musculus [1]): inactive
NS(=O)(=O)c1ccc(Sc2ccc(Cl)cc2)s1	3	2	Concentration [4]: 3 nM; pKa [5]: 9.19
NS(=O)(=O)c1cc(Br)c(S(=O)(=O)c2ccccc2)s1	3	2.3	Concentration [4]: 4.2 nM; pKa [6]: 7.98
NS(=O)(=O)c1ccc([S+]([O-])c2ccc(Br)cc2)s1 (centres undefined)	5	1.4	
CS(=O)(=O)c1ccc(Sc2ccc(S(N)(=O)=O)s2)cc1	5	1.4	
NS(=O)(=O)c1ccc(S(=O)(=O)c2ccccc2)s1	2	3.5	
NS(=O)(=O)c1ccc([S+]([O-])c2ccc(Cl)cc2)s1 (centres undefined)	2	3.5	Concentration [4]: 26 nM; pKa [6]: 8.57
Cc1ccccc1Sc1ccc(S(N)(=O)=O)s1	> 16	< 0.5	
NS(=O)(=O)c1ccc(S(=O)(=O)c2ccccc2)cc1	10	0.9	Concentration [4]: 64 nM; pKa [6]: 9.1

SMILES	ED50 (Mus musculus [2]) [mg/kg]	Ratio [3]	other results
CC(=O)Nc1ccc(Sc2ccc(S(N)(=O)=O)s2)cc1	9	1.1	
NS(=O)(=O)c1ccc(Sc2ccc(F)cc2)s1	7	1	
NS(=O)(=O)c1ccc(Sc2ccc(Br)cc2)s1	> 6	< 1.2	
CC(=O)Nc1nnc(S(N)(=O)=O)s1 [ACETAZOLAMIDE]	36		Concentration [4]: 20 nM
Cc1ccccc1S(=O)(=O)c1ccc(S(N)(=O)=O)s1	6	1.2	
Cc1ccc([S+]([O-])c2ccc(S(N)(=O)=O)s2)cc1 (centres undefined)	> 6	< 1.3	
NS(=O)(=O)c1ccc(S(=O)(=O)c2ccc(Cl)cc2)s1	3	2.3	
CC(=O)c1cccc(S(=O)(=O)c2ccc(S(N)(=O)=O)s2)c1	3	2.3	
CS(=O)(=O)c1ccc(S(=O)(=O)c2ccc(S(N)(=O)=O)s2)cc1	4	1.75	
NS(=O)(=O)c1ccc(Sc2ccccc2)s1	19	0.3	
CC(=O)Nc1ccc(S(=O)(=O)c2cc(Cl)c(S(N)(=O)=O)s2)cc1	> 6	< 1.3	
NS(=O)(=O)c1ccc(S(=O)(=O)c2ccc(Br)cc2)s1	4	1.75	
CC(=O)Nc1ccc(S(=O)(=O)c2ccc(S(N)(=O)=O)s2)cc1	2	4	
Cc1ccc(S(=O)(=O)c2ccc(S(N)(=O)=O)s2)cc1	8	0.8	
NS(=O)(=O)c1ccc(S(=O)(=O)c2ccc(O)cc2)s1			ED50 (Mus musculus [1]): inactive
NS(=O)(=O)c1ccc(S(=O)(=O)c2ccc(F)cc2)s1	2	4	Concentration [4]: 9 nM; pKa [6]: 8.29
Cc1ccc(Sc2ccc(S(N)(=O)=O)s2)cc1	> 40	< 0.2	
NC(=O)c1ccc(S(=O)(=O)c2ccc(S(N)(=O)=O)s2)cc1	4	2	
NS(=O)(=O)c1ccc(Sc2cccc(C(F)(F)F)c2)s1	6	1.3	
Nc1ccc(Sc2ccc(S(N)(=O)=O)s2)cc1	7	1	
COC1CCN(S(=O)(=O)c2ccc(S(N)(=O)=O)c(Cl)c2)CC1			Concentration [4]: 190 nM
